Legend:
[1] = folding enthalpy; higher = less favourable; fluorescence melt of hairpins on a sequencing array, two-state fit; conditions: sodium 0.088 M
Procedure, shortened: (§1)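 To match UV melts, fitted temperatures were raised by 9.35 °C. These fits were bootstrapped two-state models that gave melting temperature and folding enthalpy, combined by inverse variance over four replicates. The input was normalised Cy3 fluorescence of library hairpins with annealed Cy3 and quencher oligos on a sequenced MiSeq flow cell, imaged in 50 mM Na-HEPES pH 8.0, 25 mM NaCl in 2.5 °C steps up to 60 °C.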

[2] = melting temperature; fluorescence melt of hairpins on a sequencing array, two-state fit, raised by 9.35 °C to match UV melts; conditions: sodium 0.088 M
Procedure, shortened: as §1

Sequence | folding enthalpy [1] [kcal/mol] | Tm [2] [°C]
GCTGAGCGAAAGCTAGC (((.(((....)))))) | -26.3 | 53
GCTTTCCGAAAGGAGAGC (((.(((....))).))) | -38.7 | 54.8
GCCAGGCGAAAGCCCAGC ((..(((....)))..)) | -13.5 | 40.2
GCGTGCGAAAGCATACGC ((((((....)))..))) | -28.9 | 63.9
GCTCCGTCGAAAGACAGC (((..(((....)))))) | -15 | 32.4
GTCCGCGAAAGCGTGGAC ((((((....)))..))) | -16.9 | 54.8
GCGTTGCGAAAGCAGGGC ((..(((....)))..)) | -23.5 | 55.7
GTCCCGGGAAACTGGGGC (.(((.(....).))).) | -41.1 | 48.6
GGCTACGCGAAAGCGGCC (((..(((....)))))) | -17.2 | 56.9
GATCTAATAGTAGATC ((((((....)))))) | -29.4 | 33.7
GGCTACGAAAGTAGCGCC ((((((....)))..))) | -9.93 | 55.7
GATCACCTACGTGATC ((((((....)))))) | -43 | 56.6
GCTCAGCGAAAGCACAGC (((..((....))..))) | -14.9 | 39.7
GGTGTTGGAAACAGTACC (((..((....))..))) | -18.7 | 31.7
GAAGGAGGAAACTCTTTC (((.(((....))).))) | -20.7 | 31.6
GCCTTGCGAAAGCCGGGC (((..((....))..))) | -19.9 | 55.1
GATCACCCAAGTGATC ((((((....)))))) | -46.8 | 55.7
GCTATGCGAAAGCGCAGC (((..((....))..))) | -18 | 36.8
GACTACGAAAGTATTGTC ((((((....)))..))) | -15.2 | 29.6
GCCCTCGAAAGAGGAGGC ((((((....)))..))) | -17 | 51.9
GTGCTCGAAAGAGCGCAC ((((((....)))..))) | -11.6 | 57.1
GATCAACGAAAGTTTATC (((.(((....))).))) | -28 | 32.5
GGCATCGGAAACAATGCC (((((.(....).))))) | -30.4 | 46.7

Sequence | folding enthalpy [1] [kcal/mol] | Tm [2] [°C]
GACTGCGAAAGCACTGTC ((((((....)))..))) | -12.8 | 39.9
GCTAGGCGAAAGCTTGGC ((.(.((....)).).)) | -20.6 | 45.2
GCGGCTGGAAACAGCCAC (.(((((....))))).) | -11.8 | 51.8
GTCCTCGAAAGAGCGAC ((((((....))).))) | -21.4 | 45.4
GTCCTGCCGAAAGGCGAC (((..(((....)))))) | -9.38 | 33.2
GTCCTAACGAAAGTTGAC (((..(((....)))))) | -10.9 | 26.6
GATCTTGCCTAAGATC ((((((....)))))) | -39.2 | 48.2
GCCATTGGAAACAATGGC (((((((....))))))) | -43.9 | 67.5
GTGAGGGGAAACCCTTGC (..((((....))))..) | -16.4 | 38.7
CGAAACGGAAACGTGTCG (((.(((....))).))) | -31.5 | 47.5
GTGTACGGAAACGTGCAC (((.(((....))).))) | -28.3 | 55.3
GACGACCCGAAAGGGGTC (((..(((....)))))) | -10.1 | 42.3
GTGGGACGAAAGTCTCAC (((.(((....))).))) | -36 | 60
GCAAGTCGAAAGACCTGC (((.(((....))).))) | -29.6 | 47.9
GCGTTGCACGC ((((...)))) | -23 | 59.4
GAGCACGAAAGTGGTCTC ((((((....)))..))) | -24 | 60
GATCTACGATAGATC ((((((...)))))) | -19.9 | 35.4
GCGGAGCGAAAGCACTGC ((.(.((....)).).)) | -12.7 | 50
GATCTGAGAGCAGATC ((((((....)))))) | -37.2 | 46.1
GCGCTTACGAAAGTACGC (((..(((....)))))) | -21.4 | 46.2
GGAATCGAAAGATGCTCC ((((((....)))..))) | -10.7 | 28.9
TTCGTGAAAACGAA (((((....))))) | -20.2 | 46.4
GCTCCCGGAAACAGGAGC (((((.(....).))))) | -34.3 | 49.5

Sequence | folding enthalpy [1] [kcal/mol] | Tm [2] [°C]
GGAATCGAAAGATGGTCC ((((((....)))..))) | -8.55 | 25.8
GATCGAGGACTCGATC ((((((....)))))) | -38.4 | 60.1
GATCCGTTTCCGGATC ((((((....)))))) | -41.2 | 58.9
GGGAGTGAAAACTCCC ((((((....)))))) | -34.1 | 65.2
GGCAAAGGAAACTTTACC ((.((((....)))).)) | -27.4 | 30.1
GGTCAAGGAAACCTGACC (((((.(....).))))) | -30.5 | 46.5
GTTTTGACGAAAGTCAAC (((..(((....)))))) | -11.5 | 34.6
GGAGACGAAAGTCTTTCC ((((((....)))..))) | -10.9 | 32.6
GGCGGTCGAAAGACAGCC (((.(((....))).))) | -35 | 67.7
GGAAACCCGAAAGGGTCC (((..(((....)))))) | -11.7 | 35
GTCTAAGAAATTAGAC ((((((....)))))) | -25.8 | 40.4
GTCCTTGGAAACAAGGGC (.(((((....))))).) | -36.7 | 52.3
CGCCGCGGAAACGCCGCG (((.(((....))).))) | -14.9 | 63.6
GTGAGCGAAAGCTCCCAC ((((((....)))..))) | -8.27 | 36.4
GCCCCAGCGAAAGCTGGC (((..(((....)))))) | -5.59 | 37.9
GAGGAGGGAAACCTCCTC (((((((....))))))) | -33.4 | 65.3
GAAGGACGAAAGTCTTC (((.(((....)))))) | -14.7 | 39.8
GCGGGAGCGAAAGCTCGC (((..(((....)))))) | -10.9 | 55.8
GATCCGTGGCGGATC ((((((...)))))) | -41.5 | 56.3
GCTCAACCGAAAGGTAGC (((..(((....)))))) | -18.4 | 39.4
GGATTACGAAAGTATTCC (((.(((....))).))) | -32.6 | 44
GGTTGCGAAAGCATACC ((((((....))).))) | -28.7 | 51.8
GTCAGGGGAAACCCCGAC (((.(((....))).))) | -24.8 | 50.2

Sequence | folding enthalpy [1] [kcal/mol] | Tm [2] [°C]
GAGGATGCGAAAGCACTC (((..(((....)))))) | -14.2 | 34.9
GATCATGTGAATGATC ((((((....)))))) | -39.3 | 54.6
GATCAAGCTATTGATC ((((((....)))))) | -40.8 | 50.2
GAGTACGAAAGTAGTCTC ((((((....)))..))) | -23.4 | 49.2
GATCTCAACGAGATC ((((((...)))))) | -35.5 | 55.8
GTTGGGCCGAAAGGCAAC (((..(((....)))))) | -15.3 | 45.4
CGGGACGGAAACGTTCCG (((.(((....))).))) | -37.8 | 59.4
GTATCGCGAAAGCGTAC (((.(((....)))))) | -12.1 | 44.5
GGCCTTCGAAAGAAAGCC (((.(((....))).))) | -31 | 45.7
GATCTCACTTGAGATC ((((((....)))))) | -39 | 54.1
GATCCTGGAAACAGAATC (((.(((....))).))) | -16.8 | 30.1
GTAACCGCGAAAGCGTAC (((..(((....)))))) | -8.01 | 28.4
GCTGTCGAAAGACGTAGC ((((((....)))..))) | -22.7 | 48.1
GCTTACGAAAGTACAAGC ((((((....)))..))) | -20 | 37.6
GATCCAGACTGGATC ((((((...)))))) | -36.9 | 52
GTCTAGGGAAACCTGGAC (((.(((....))).))) | -30.2 | 47.4
GCACGCCGAAAGGCTGC (((.(((....)))))) | -21.8 | 64.6
GATAAGGCGAAAGCCATC (((..(((....)))))) | -9.19 | 29.6
GTATAAGGAAACTTGTAC (((.(((....))).))) | -17.1 | 31.5
GTAAACGAAAGTTTTAC ((((((....))).))) | -18.5 | 36.5
GCCAACGAAAGTTAGGGC ((((((....)))..))) | -23.5 | 46.6
GTAACCGGAAACAGTTAC (((((.(....).))))) | -21.2 | 32.9
GGTAACCCGAAAGGGACC (((..(((....)))))) | -14.9 | 36.5

Reference: the array DNA melting data of Ke et al. (doi:10.1101/2024.01.08.574731)
